A selection: hits, their analogues and other compounds. The true share with any hit is near 2%.
TNF death inh: TNF-alpha cell death inhibition in Jurkat FADD-/- cells. 220,000 compounds, 0.068% hits. activation (protection from cell death), % at 10 µM. Jurkat FADD-/- TNF necroptosis rescue, ATP luminescence, 24 h; 0 = TNF only, 100 = no-TNF cells;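 active means activation, meaning protection from cell death, of at least 50% relative to plate controls; inactive means activation below 50%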;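 further: necroptosis triggered by 40 ng/mL TNF-alpha added together with compound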
RBBP9 inh: human RBBP9 hydrolase inhibition; O75884; recombinant RBBP9, FP-Rh probe fluorescence polarization; inhibition, % at 7.94 µM; 220,000 compounds, 0.2% hits; AID 1515;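 active means inhibition above the campaign mean of all tested compounds plus 3 SD, cut at about 14% in these data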;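 further: plate controls were DMSO wells with RBBP9 for no effect and wells lacking RBBP9 protein for full effect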
Target sequence (O75884 whole entry, looked up): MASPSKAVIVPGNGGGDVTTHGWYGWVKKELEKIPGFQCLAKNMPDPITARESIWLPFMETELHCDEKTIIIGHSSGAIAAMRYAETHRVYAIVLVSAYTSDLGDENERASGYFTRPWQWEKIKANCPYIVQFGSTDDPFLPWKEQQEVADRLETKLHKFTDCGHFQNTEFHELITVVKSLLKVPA
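Controls: DMSO-treated enzyme wells and wells lacking RBBP9 | Material: RBBP9 protein | Technique: Fluorescence polarization | Replication: Single well per compound, no replicates | Buffer or medium: Tris-NaCl-Pluronic buffer, pH 8.0 | Timing: 30 min compound preincubation, 45 min probe labeling, 25 °C | Read-out basis: Percent inhibition from mP, scaled between DMSO and no-protein wells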
zVAD death inh: blocks zVAD induced death of L929 cells; L929 zVAD necroptosis rescue, ATP luminescence, 24 h; with zVAD 60 µM; viability rescue, % at 10 µM; 220,000 compounds, 0.38% hits;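 active means activation, scaled between plate controls, above about 75%, limit read from the data; inactive means activation under that limit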;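 further: 0% = zVAD with DMSO and 100% = DMSO alone without zVAD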
Tb hexokinase: blocks Trypanosoma brucei hexokinase 1 activity | recombinant TbHK1, G6PDH-coupled NADH A340 | 220,000 compounds, 0.11% hits | inhibition, % at 10 µM;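 active means inhibition of 50% or more in the single-dose primary screen; inactive means inhibition below 50%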
PfM18AAP inh: blocks P. falciparum M18 aspartyl aminopeptidase | inhibition, % at 7.35 µM | recombinant PfM18AAP, H-Glu-NHMec fluorogenic cleavage | AID 1822 | 290,000 compounds, 1.2% hits;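 active means inhibition above the campaign mean inhibition over all tested compounds plus 3 SD, cut at about 28% in these data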;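 further: 0% = plate median of test compound wells and 100% = 2 mM ZnCl2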
Lipid droplet: modulators of hepatic lipid droplet formation | AML12 mouse hepatocytes, oleate lipid droplets, BODIPY imaging | inhibition, % at 6.5 µM | 240,000 compounds, 0.4% hits | AID 1656;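 active means lipid droplet intensity inhibited by at least 50%, with more than 500 cells counted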
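Assay system: AML12 mouse liver cells | Compound: 6.5 µM single-point dosing | Schedule: Overnight exposure | Technique: Fluorescence imaging, 20x objective, two fields per well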
G6PDH ctr: Leuconostoc glucose-6-phosphate dehydrogenase inhibition, counter-screen; shares compounds with Tb hexokinase; purified G6PDH, NADH absorbance, 1 h; inhibition, % at 10 µM; 210 compounds, 7% hits; AID 2516;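 active means at least 50% inhibition in the glucose-6-phosphate dehydrogenase coupled counterscreen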
TbHK1 rescreen: T. brucei hexokinase 1 inhibition, rescreen; 210 compounds, 10% hits; shares compounds with Tb hexokinase; recombinant TbHK1, G6PDH-coupled NADH A340 absorbance; AID 2560; inhibition, % at 10 µM;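 active means inhibition of at least 50% in both of the two screening runs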;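 further: 0% and 100% set by the maximum and minimum signal control wells on each plate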
Starred values were filed as active, the others as inactive.

`O=C(NC(=S)NNS(=O)(=O)c1ccccc1)c1ccccc1[N+](=O)[O-]` gave TNF death inh 1.0, RBBP9 inh -8.0, zVAD death inh 0.0, Tb hexokinase 65.2*, PfM18AAP inh 12.6, Lipid droplet -8.1, G6PDH ctr -22.1 and TbHK1 rescreen -0.6.
For Cc1ccc2nc(NC(=O)C3CCN(S(=O)(=O)c4cnc[nH]4)CC3)sc2c1 the results were TNF death inh 5.2, RBBP9 inh 0.2, Tb hexokinase 0.8, PfM18AAP inh 5.1 and Lipid droplet 9.5.
For OCC(CO)(CO)N=Cc1cc(Br)ccc1O the results were TNF death inh -3.2, RBBP9 inh -6.0, zVAD death inh -0.6, Tb hexokinase -0.7 and PfM18AAP inh 1.1.
O=c1cc(-c2ccc(O)cc2)oc2cc(O[C@@H]3O[C@H](CO)[C@@H](O)[C@H](O)[C@H]3O[C@@H]3OC[C@](O)(CO)[C@H]3O)cc(O)c12 was read as TNF death inh 2.3, RBBP9 inh 0.1, zVAD death inh -0.4, Tb hexokinase -27.8, PfM18AAP inh 3.2 and Lipid droplet -4.0.
Screening O=C(NCCNCc1ccccn1)c1ccco1 returned TNF death inh 0.2, RBBP9 inh 0.4, zVAD death inh 1.0, Tb hexokinase 1.9, PfM18AAP inh -2.0 and Lipid droplet 7.9.
Screening CCc1ccc(N2CCN(C(=O)N3CCOCC3)CC2)cc1 returned TNF death inh -0.2, RBBP9 inh 1.5, zVAD death inh 0.2, Tb hexokinase -5.0, PfM18AAP inh -10.6 and Lipid droplet 1.1.
`O=C(COC(=O)CNS(=O)(=O)/C=C/c1ccccc1)Nc1cccc2ccccc12` gave TNF death inh 0.2, RBBP9 inh -1.2, zVAD death inh -0.7, Tb hexokinase 0.5, PfM18AAP inh -8.8 and Lipid droplet -0.7.
`NC(Cc1cccc2nsnc12)C(=O)O` (stereo unspecified) gave TNF death inh 1.3, RBBP9 inh 0.9, zVAD death inh 0.9, Tb hexokinase 57.5*, PfM18AAP inh -8.6, G6PDH ctr -17.6 and TbHK1 rescreen -7.2.
Screening O=C(CCCCCN1C(=O)[C@@H]2Cc3ccccc3CN2C1=O)Nc1cccc(F)c1 returned PfM18AAP inh 5.9 and Lipid droplet 9.7.
For O=C(Nc1ccccc1C(=O)O)c1ccc(Br)o1 the results were TNF death inh -3.6, RBBP9 inh 8.0, zVAD death inh 0.6, Tb hexokinase -0.8 and PfM18AAP inh -1.9.
Screening O=c1c(O)cccc2cc(O)c(O)c(O)c12 returned TNF death inh -6.4, RBBP9 inh 1.2, zVAD death inh -1.0, Tb hexokinase 69.7*, PfM18AAP inh 47.9*, Lipid droplet -3.7, G6PDH ctr -8.4 and TbHK1 rescreen inconclusive.
`Cc1nc(S(=O)(=O)N2CCOCC2)c(C#N)c(C)c1Cl` gave TNF death inh 5.1, RBBP9 inh -4.6, zVAD death inh 36.8, Tb hexokinase 55.4*, PfM18AAP inh -3.0, G6PDH ctr -8.5 and TbHK1 rescreen -4.6.
COc1cc(/C=C2\N=C3CCCCCN3C2=O)ccc1O was read as TNF death inh -0.5, RBBP9 inh 5.8, zVAD death inh 0.0, Tb hexokinase -15.7, PfM18AAP inh 14.6 and Lipid droplet -5.4.
For COc1ccc(CCNC(=O)Cn2nnc(-c3ccc(N4CCOCC4)cc3)n2)cc1OC the results were TNF death inh -0.3, RBBP9 inh -2.6, zVAD death inh -0.1, Tb hexokinase 51.1*, PfM18AAP inh -7.2, G6PDH ctr -19.3 and TbHK1 rescreen -17.0.
`O=C(NCCN1CCOCC1)/C(=C/c1ccco1)NC(=O)c1ccccc1` gave PfM18AAP inh 5.3 and Lipid droplet 6.4.
For CCS(=O)(=O)c1ccc(O)c(NC(=O)Nc2ccccc2)c1 the results were TNF death inh 1.6, RBBP9 inh -7.4, zVAD death inh -0.1, Tb hexokinase 50.4*, PfM18AAP inh 2.3, G6PDH ctr -3.3 and TbHK1 rescreen 1.5.
Screening C#CCOCCOCCOCCNc1nc(N2CCN(C(=O)C(Cc3cc4ccccc4[nH]3)n3cc(C(N)Cc4ccc(O)cc4)nn3)CC2)nc(N2CCN(C(=O)C(Cc3cc4ccccc4[nH]3)n3cc(C(N)Cc4ccc(O)cc4)nn3)CC2)n1 (stereo unspecified) returned TNF death inh 0.1, RBBP9 inh -16.8, zVAD death inh -0.7, Tb hexokinase 53.1*, PfM18AAP inh 3.3, Lipid droplet -1.7, G6PDH ctr 88.3* and TbHK1 rescreen 20.1.
For CSc1cccc(NC(=O)C2CCCN2S(=O)(=O)c2ccc(Br)s2)c1 (stereo unspecified) the results were TNF death inh 0.1, RBBP9 inh -7.6, zVAD death inh -0.4, Tb hexokinase 54.3*, PfM18AAP inh 1.3, Lipid droplet -11.6, G6PDH ctr 20.6 and TbHK1 rescreen 13.8.
For Cc1cc(C(=O)NNS(=O)(=O)c2ccc(C(C)(C)C)cc2)nn1C(C)(C)C the results were TNF death inh 5.5, RBBP9 inh -0.8, zVAD death inh 0.6, Tb hexokinase 52.4*, PfM18AAP inh -9.0, Lipid droplet 15.9, G6PDH ctr -6.4 and TbHK1 rescreen 3.5.
`Cc1ccc(S(=O)(=O)Nc2cc(-c3ccccc3)nn2C)cc1Cl` gave TNF death inh -0.6, RBBP9 inh 8.0, zVAD death inh 0.5, Tb hexokinase -15.8, PfM18AAP inh 3.4 and Lipid droplet -10.8.
N#Cc1cnc(SCCc2ccccc2)nc1N was read as TNF death inh -0.2, RBBP9 inh -4.2, zVAD death inh 0.4, Tb hexokinase -0.1, PfM18AAP inh 4.6 and Lipid droplet -2.3.
`CCOC(=O)NC(NC(=O)OCC)C(=O)c1ccccc1` gave TNF death inh 1.1, RBBP9 inh -5.5, zVAD death inh -0.2, Tb hexokinase 64.9*, PfM18AAP inh -11.4, G6PDH ctr -5.1 and TbHK1 rescreen -0.7.
COc1cc(OC)cc(C(=O)NC2CCN(CC(=O)Nc3cccc4ccccc34)CC2)c1 was read as TNF death inh 2.8, RBBP9 inh -1.3, zVAD death inh 1.0, Tb hexokinase 52.9*, PfM18AAP inh -2.1, Lipid droplet -23.8, G6PDH ctr -39.1 and TbHK1 rescreen -8.4.
`Cc1c(C(=O)OCC(=O)NCC2CCCO2)cccc1[N+](=O)[O-]` (stereo unspecified) gave TNF death inh -0.2, RBBP9 inh -5.3, zVAD death inh 2.2, Tb hexokinase -1.8, PfM18AAP inh 8.6 and Lipid droplet -16.4.
O=C(O)C(Cc1ccccc1)N1C(=O)/C(=C/C=C/c2ccco2)SC1=S (stereo unspecified) was read as TNF death inh -2.6, RBBP9 inh 4.6, zVAD death inh -1.1, Tb hexokinase 51.0*, PfM18AAP inh 13.1, Lipid droplet 10.5, G6PDH ctr -71.3 and TbHK1 rescreen 39.8.

High-throughput results: PubChem BioAssay, several laboratories
